The target in one test is T1, TAK1 (Homo sapiens, UniProt O43318).
T1 sequence (O43318 1-303 limits assumed): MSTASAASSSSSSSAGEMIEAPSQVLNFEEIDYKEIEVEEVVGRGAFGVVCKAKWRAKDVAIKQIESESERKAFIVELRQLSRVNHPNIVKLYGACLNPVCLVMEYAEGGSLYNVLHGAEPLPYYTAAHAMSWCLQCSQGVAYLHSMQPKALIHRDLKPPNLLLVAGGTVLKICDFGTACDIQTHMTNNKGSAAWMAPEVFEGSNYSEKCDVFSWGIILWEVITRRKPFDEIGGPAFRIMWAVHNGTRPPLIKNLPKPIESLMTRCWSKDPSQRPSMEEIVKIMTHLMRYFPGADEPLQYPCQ
The test is described as follows: TAK1 ADP-Glo kinase assay. The class given is biochemical. The conditions noted are these: for TAK1 kinase inhibition: compound 500 nM. The method in brief:
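Tiered TAK1 screen using the ADP-Glo kinase assay. Test compounds were first tested at 500 nM. Those exceeding 50% enzyme inhibition were retested at 100 nM, then at 20 nM. Values are means of triplicates with SD.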
Background: ADP-Glo turns the ADP formed in a reaction into a luminescent signal.

Test [1] concerns phosphorylated TAK1 (S412). The test is described as follows: pTAK1. It is filed as cell-based, murine. The conditions noted are these: MPC-11 cells, 0.1 or 0.5 μM, 48 h, western blot. The method in brief:
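MPC-11 cells were seeded at 0.5–1 × 10^6, left 24 h, then treated with test compound at 0.1 or 0.5 μM or DMSO for 48 h. Cells were lysed in RIPA (pH 7.4) with protease inhibitors and 1 mM PMSF, and protein was measured by BCA. Lysates were run on 10% SDS-PAGE and blotted to PVDF. Blots were probed overnight at 4 °C for pTAK1, TAK1 and β-actin, then with HRP secondaries for 2 h at 24 °C. Detection was by chemiluminescence, with bands quantified relative to actin.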

Another test concerns the target PKAC alpha (Homo sapiens, UniProt P17612). The experiment in a line: KinomeScan PKAC alpha. The conditions noted are these: in words. The class given is binding.
A further test relates to kinase anti-targets. The experiment in a line: KinomeScan profiling, kinase anti-targets. It is filed as binding. The conditions noted are these: Eurofins KinomeScan; KIT, ZAP70, JAK2, RET, KDR, PDGFR, FGFR, EGFR, BRAF, AKT, AURKA or B.
The next test deals with MPC-11 cells. The experiment in a line: Cell viability assay. The class given is cell-based, murine. As to conditions: compound 200 nM. An outline of the steps: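 MPC-11 cells were grown in DMEM with 10% FBS at 37 °C under 5% CO2 and kept below 10 passages. Cells were seeded at 4–5 × 10^3 per well, left 24 h, then exposed to test compound (screened at 1 and 0.2 μM) for 72 h. CellTiter-Blue was added for 3 h and fluorescence read at 560/590 nm. Runs were in triplicate, normalised to DMSO-treated cells.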

Turning to `C[C@@H]1CN(c2ccc3ncc(-c4ccc(C(F)(F)F)cc4)n3n2)C[C@H](C)O1` [Compound 7, (2S,6R)-2,6-Dimethyl-4-(3-(4-(trifluoromethyl)phenyl)imidazo[1,2-b]pyridazin-6-yl)morpholine], the TAK1 kinase inhibition entry at TAK1 is given as “moderate kinase inhibition”.

With `C[C@@H]1CN(c2ccc3ncc(-c4ccc(CC#N)cc4)n3n2)C[C@H](C)O1` [Compound 14, 2-(4-(6-((2S,6R)-2,6-Dimethylmorpholino)imidazo[1,2-b]pyridazin-3-yl)phenyl)acetonitrile], the TAK1 kinase inhibition entry at TAK1 is on record as “moderate kinase inhibition”.

Turning to `C[C@@H]1CN(c2ccc3ncc(-c4ccc(C(N)=O)cc4)n3n2)C[C@H](C)O1` [Compound 12, 4-(6-((2S,6R)-2,6-Dimethylmorpholino)imidazo[1,2-b]pyridazin-3-yl)benzamide], on TAK1 (compound 100 nM), the “inhibition of TAK1” value is on record as “decrease in TAK1 kinase inhibition compared to the previous screening”.

In the case of `CNC(=O)c1ccc(-c2cnc3ccc(N4C[C@@H](C)O[C@@H](C)C4)nn23)cc1` [Compound 13, 4-(6-((2S,6R)-2,6-dimethylmorpholino)imidazo[1,2-b]pyridazin-3-yl)-N-methylbenzamide], at TAK1, the TAK1 kinase inhibition entry is “moderate kinase inhibition”.

As to `Cc1n[nH]c2ccc(-c3cnc4ccc(N5C[C@@H](C)O[C@@H](C)C5)nn34)cc12` [Compound 3, (2S,6R)-2,6-Dimethyl-4-(3-(3-methyl-1H-indazol-5-yl)imidazo[1,2-b]pyridazin-6-yl)morpholine], the “levels of phosphorylated TAK1 (S412) compared to DMSO control” value (“levels … compared to DMSO control” below) in test [1] was “successful in reducing levels of phosphorylated TAK1 (S412)”.

Take `C[C@@H]1CN(c2ccc3ncc(-c4ccc(F)c(C#N)c4)n3n2)C[C@H](C)O1` [Compound 16, 5-(6-((2S,6R)-2,6-Dimethylmorpholino)imidazo[1,2-b]pyridazin-3-yl)-2-fluorobenzonitrile]: the TAK1 kinase inhibition entry at TAK1 is “moderate kinase inhibition”.

For the compound `C[C@@H]1CN(c2ccc3ncc(-c4ccncc4)n3n2)C[C@H](C)O1` [Compound 17, (2S,6R)-2,6-Dimethyl-4-(3-(pyridin-4-yl)imidazo[1,2-b]pyridazin-6-yl)morpholine], the TAK1 kinase inhibition entry on TAK1 was “moderate kinase inhibition”.

As for `C[C@@H]1CN(c2ccc3ncc(-c4cccnc4)n3n2)C[C@H](C)O1` [Compound 18, (2S,6R)-2,6-Dimethyl-4-(3-(pyridin-3-yl)imidazo[1,2-b]pyridazin-6-yl)morpholine], the TAK1 kinase inhibition result on TAK1 is listed as “negligible kinase inhibition”.

Broadly, the inhibition is the drop in the measured response relative to a control, in per cent. `C[C@@H]1CN(c2ccc3ncc(-c4ccc5cn[nH]c5c4)n3n2)C[C@H](C)O1` [Compound 21, (2S,6R)-4-(3-(1H-Indazol-6-yl)imidazo[1,2-b]pyridazin-6-yl)-2,6-dimethylmorpholine]: the inhibition at 0.5 µM at TAK1 (read-out: TAK1 kinase inhibition, compound 500 nM) is less than 50%.

Consider `C[C@@H]1CN(c2ccc3ncc(-c4ccc(C#N)cc4)n3n2)C[C@H](C)O1` [Compound 6, 4-(6-((2S,6R)-2,6-Dimethylmorpholino)imidazo[1,2-b]pyridazin-3-yl)benzonitrile], for which, at TAK1, the TAK1 kinase inhibition entry is “moderate kinase inhibition”.

Regarding `C[C@@H]1CN(c2ccc3ncc(-c4ccccc4)n3n2)C[C@H](C)O1` [Compound 5, (2S,6R)-2,6-Dimethyl-4-(3-phenylimidazo[1,2-b]pyridazin-6-yl)morpholine], the TAK1 kinase inhibition entry at TAK1 is “negligible kinase inhibition”.

For `CCCn1/c(=N/C(=O)c2cccc(C(N)=O)c2)[nH]c2ccccc21` [Takinib, reference compound], in test [1], the “levels … compared to DMSO control” value is given as “did not show a significant difference”.

Regarding `C[C@@H]1CN(c2ccc3ncc(-c4ccc5[nH]nc(C6CC6)c5c4)n3n2)C[C@H](C)O1` [Compound 26, (2S,6R)-4-(3-(3-Cyclopropyl-1H-indazol-5-yl)imidazo[1,2-b]pyridazin-6-yl)-2,6-dimethylmorpholine], the “affinity for PKAC alpha” value at PKAC alpha is given as “low affinity”. Further, the “inhibition of kinase anti-targets” value in the test with kinase anti-targets is reported as “minimal inhibition”. For the same compound, in test [1], the “levels … compared to DMSO control” value is reported as “successful in reducing levels of phosphorylated TAK1 (S412)”.

For `C[C@@H]1CN(c2ccc3ncc(-c4cccc(S(C)(=O)=O)c4)n3n2)C[C@H](C)O1` [Compound 8, (2S,6R)-2,6-Dimethyl-4-(3-(3-(methylsulfonyl)phenyl)imidazo[1,2-b]pyridazin-6-yl)morpholine], the TAK1 kinase inhibition result on TAK1 is recorded as “moderate kinase inhibition”.

With `C[C@@H]1CN(c2ccc3ncc(-c4ccc(F)cc4)n3n2)C[C@H](C)O1` [Compound 9, (2S,6R)-4-(3-(4-Fluorophenyl)imidazo[1,2-b]pyridazin-6-yl)-2,6-dimethylmorpholine], the TAK1 kinase inhibition result at TAK1 is “moderate kinase inhibition”.

As for `Cc1n[nH]c2ccc(-c3cnc4ccc(N5CCO[C@@H](C)C5)nn34)cc12` [Compound 33, (S)-2-Methyl-4-(3-(3-methyl-1H-indazol-5-yl)imidazo[1,2-b]pyridazin-6-yl)morpholine], in the test with MPC-11 cells, the “inhibition of MPC-11” value is “inactive”.

Regarding `C[C@@H]1CN(c2ccc3ncc(-c4cccc(C#N)c4)n3n2)C[C@H](C)O1` [Compound 19, 3-(6-((2S,6R)-2,6-Dimethylmorpholino)imidazo[1,2-b]pyridazin-3-yl)benzonitrile], on TAK1, the TAK1 kinase inhibition result was “negligible kinase inhibition”.

With `C[C@@H]1CN(c2ccc3ncc(-c4ccc(OC(F)(F)F)cc4)n3n2)C[C@H](C)O1` [Compound 11, (2S,6R)-2,6-Dimethyl-4-(3-(4-(trifluoromethoxy)phenyl)imidazo[1,2-b]pyridazin-6-yl)morpholine], the TAK1 kinase inhibition result at TAK1 is “negligible kinase inhibition”.
